ChEMBL document CHEMBL1149101, “New antibacterial agents derived from the DNA gyrase inhibitor cyclothialidine” (J Med Chem, 2004)
Values after ≈ are worked out from the molar mass of the structure shown.

What was measured:
Micrococcus luteus = assay: Minimum inhibitory concentration against Micrococcus luteus ATCC 8340; format: functional
How it was run: (§1)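 Agar dilution per NCCLS in BB2 agar + 1% Isovitalex + 7.5% sheep blood + menadione, compound added to melted medium at 50 °C. About 10⁴ CFU/spot from diluted overnight cultures, multipoint-inoculated.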

[1] = biological target: DNA gyrase (Escherichia coli) (UniProt P0AES6+P0AES4)
Neisseria meningitidis = assay: Minimum inhibitory concentration against Neisseria meningitides 69480; format: functional; how it was run: as §1
Staphylococcus aureus [2] = assay: Minimum inhibitory concentration against Staphylococcus aureus Smith; format: functional
How it was run: (§2)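 NCCLS agar dilution on Mueller–Hinton agar, compound incorporated into melted medium at 50 °C. Inoculum about 10⁴ CFU/spot from diluted overnight cultures, multipoint-applied.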

Staphylococcus aureus [3] = assay: Minimum inhibitory concentration against Staphylococcus aureus ATCC 25923; format: functional; how it was run: as §2
Escherichia coli = assay: Minimum inhibitory concentration against Escherichia coli 25922; format: functional; how it was run: as §2
Enterococcus faecalis = assay: Minimum inhibitory concentration against Enterococcus faecalis 6; format: functional; how it was run: as §2
[4] = system: Stenotrophomonas maltophilia; assay: Minimum inhibitory concentration against Xanthomonas maltophilia AC739; format: functional; how it was run: as §2
[5] = system: Staphylococcus epidermidis; assay: Minimum inhibitory concentration against Staphylococcus epidermidis 16/2; format: functional; how it was run: as §2
Streptococcus pyogenes = assay: Minimum inhibitory concentration against Streptococcus pyogenes b15
Staphylococcus aureus [6] = assay: Minimum inhibitory concentration against Staphylococcus aureus 887; format: functional; how it was run: as §1
[7] = Staphylococcus aureus, read-out: MIC
[8] = Staphylococcus aureus, ATCC 25923, read-out: MIC
[9] = Streptococcus pyogenes, read-out: MIC

Row | Structure (SMILES) | MIC (Micrococcus luteus) [µg/mL] | MNEC [1] [µg/mL] | MIC (Neisseria meningitidis) [µg/mL] | MIC (Staphylococcus aureus [2]; [7]) [µg/mL] | MIC (Staphylococcus aureus [3]; [8]) [µg/mL] | MIC (Staphylococcus aureus [6]) [µg/mL] | also measured
1 | COC(=O)[C@@H]1CSCc2c(O)ccc(C)c2C(=O)OCC(NC(=O)OC(C)(C)C)C(=O)N1 (stereo partly specified) | 32 (≈ 68.3 µM) | 1 | – | – | – | – | –
2 | COC(=O)[C@@H]1CSCc2c(O)cc(O)cc2C(=O)OCC(NC(=O)OC(C)(C)C)C(=O)N1 (stereo partly specified) | 128 (≈ 272 µM) | 0.5 | 128 (≈ 272 µM) | – | – | – | –
3 | COC(=O)c1c(C)c(OC)cc(O)c1CSC[C@H](NC(C)=O)C(=O)OC | – | 2 | – | > 64 | > 64 | – | –
4 | COC(=O)[C@@H]1CSCc2c(O)cc(O)c(C)c2C(=O)OC[C@@H](NC(=O)OC(C)(C)C)C(=O)N1 | 128 (≈ 264 µM) | 1 | 32 (≈ 66 µM) | – | – | – | –
5 | COC(=O)[C@@H]1CSCc2c(O)cc(OC)c(C)c2C(=O)OCC/C(S)=N/1 | – | 0.05 | – | 2 (≈ 5.01 µM) | 2 (≈ 5.01 µM) | – | MIC (Escherichia coli): > 64 µg/mL; MIC (Enterococcus faecalis): 4 µg/mL (≈ 10 µM); MIC (Staphylococcus aureus [2]): 2 µg/mL (≈ 5.01 µM); MIC (Staphylococcus aureus [3]): 2 µg/mL (≈ 5.01 µM); MIC [4]: 8 µg/mL (≈ 20 µM); MIC [5]: 0.5 µg/mL (≈ 1.25 µM); MIC (Streptococcus pyogenes; [9]): 4 µg/mL (≈ 10 µM)
6 | COC(=O)c1c(C)c(OC)cc(O)c1CSC[C@H](/N=C(/C)S)C(=O)OC | – | 0.2 | – | 8 (≈ 19.9 µM) | 16 (≈ 39.8 µM) | – | –
7 | COc1cc(O)c2c(c1C)C(=O)OC[C@H](NC(=O)OC(C)(C)C)C(=O)N[C@H](C(=O)O)CSC2 | > 64 | 10 | – | – | – | > 64 | MIC (Streptococcus pyogenes; [9]): > 64 µg/mL
8 | COC(=O)[C@@H]1CSCc2c(O)cc(O)c(C)c2C(=O)OC[C@H](N)C(=O)N1 | > 64 | 1 | – | – | – | > 64 | –
9 | COC(=O)[C@@H]1CSCc2c(O)cccc2C(=O)OCC(NC(=O)[C@H](CO)NC(=O)OC(C)(C)C)C(=O)N1 (stereo partly specified) | 64 (≈ 118 µM) | 0.4 | 32 (≈ 59.1 µM) | – | – | – | –
10 | COC(=O)[C@@H]1CSCc2c(O)cccc2C(=O)OCC(NC(=O)OC(C)(C)C)C(=O)N1 (stereo partly specified) | > 128 | > 1 | – | – | – | – | –
11 | C=CCNC(=O)[C@@H]1CSCc2c(O)cc(OC)c(C)c2C(=O)OC[C@H](NC(=O)OC(C)(C)C)C(=O)N1 | 8 (≈ 15.3 µM) | 0.1 | 4 (≈ 7.64 µM) | – | – | 16 (≈ 30.6 µM) | MIC (Streptococcus pyogenes; [9]): 16 µg/mL (≈ 30.6 µM)
12 | COc1cc(O)c2c(c1C)C(=O)OCCC/C(S)=N/[C@H](c1nc(C)no1)CSC2 | – | 0.004 | – | – | – | – | –
13 | COC(=O)[C@@H]1CSCc2c(O)cc(OC)c(C)c2C(=O)OC/C(S)=N/1 | – | 0.2 | – | > 64 | > 64 | – | –
14 | COC(=O)[C@@H]1CSCc2c(O)cc(OC)c(C)c2C(=O)OCCCCCCCCC(=O)N1 | – | > 1 | – | – | – | – | –
15 | COC(=O)[C@@H]1CSCc2c(O)cc(OC)c(C)c2C(=O)OCCCCC/C(S)=N/1 | – | 0.5 | – | 16 (≈ 36.2 µM) | 32 (≈ 72.5 µM) | – | –
16 | COC(=O)[C@@H]1CSCc2c(O)cc(O)c(C)c2C(=O)OCC(NC(=O)[C@@H]2C(O)CCN2C(=O)OC(C)(C)C)C(=O)N1 (stereo partly specified) | 8 (≈ 13.4 µM) | 0.05 | 64 (≈ 107 µM) | – | – | > 64 | MIC (Streptococcus pyogenes; [9]): 32 µg/mL (≈ 53.5 µM)
17 | COC(=O)[C@@H]1CSCc2c(O)cc(O)c(C)c2C(=O)OC[C@H](NC(=O)OC(C)(C)C)C(=O)N1 | 128 (≈ 264 µM) | 10 | 128 (≈ 264 µM) | – | – | – | –
18 | COc1cc(O)c2c(c1C)C(=O)O[C@H](CO)C/C(S)=N/[C@H](c1nc(C)no1)CSC2 | – | 0.01 | – | – | – | – | –
19 | COC(=O)[C@@H]1CSCc2c(O)cc(OC)c(C)c2C(=O)OCCCCCCC(=O)N1 | – | > 1 | – | > 64 | > 64 | – | –
20 | COC(=O)[C@@H]1CSCc2ccc(O)c(C)c2C(=O)OCC(NC(=O)OC(C)(C)C)C(=O)N1 (stereo partly specified) | > 128 | > 100 | – | – | – | – | –
21 | COC(=O)[C@@H]1CSCc2cccc(C)c2C(=O)OCC(NC(=O)OC(C)(C)C)C(=O)N1 (stereo partly specified) | – | > 1 | – | – | – | – | –
22 | COC(=O)[C@@H]1CSCc2c(O)cc(OC)c(C)c2C(=O)OC[C@H](C)C(=O)N1 | 16 (≈ 40.3 µM) | 0.4 | 8 (≈ 20.1 µM) | – | – | 16 (≈ 40.3 µM) | MIC (Streptococcus pyogenes; [9]): 16 µg/mL (≈ 40.3 µM)
23 | COC(=O)[C@@H]1CSCc2c(O)cc(O)c(C)c2C(=O)OCC(NC(=O)OC(C)(C)C)C(=O)N1 (stereo partly specified) | 16 (≈ 33 µM) | 0.2 | 16 (≈ 33 µM) | 128 (≈ 264 µM) | > 64 | > 64 | MIC (Escherichia coli): > 64 µg/mL; MIC (Enterococcus faecalis): 64 µg/mL (≈ 132 µM); MIC [4]: > 64 µg/mL; MIC [5]: 64 µg/mL (≈ 132 µM); MIC (Streptococcus pyogenes): 64 µg/mL (≈ 132 µM); MIC (Streptococcus pyogenes; [9]): 32 µg/mL (≈ 66 µM)
24 | COC(=O)[C@@H]1CSCc2c(O)cc(O)c(C)c2C(=O)OCC(NC(=O)[C@H]2C(O)CCN2C(=O)OC(C)(C)C)C(=O)N1 (stereo partly specified) | 128 (≈ 214 µM) | 1 | – | – | – | > 64 | –
25 | COC(=O)[C@@H]1CSCc2c(O)cc(OC)c(C)c2C(=O)OCC(NC(=O)OC(C)(C)C)C(=O)N1 (stereo partly specified) | 16 (≈ 32.1 µM) | 0.2 | 16 (≈ 32.1 µM) | 128 (≈ 257 µM) | > 64 | 64 (≈ 128 µM) | MIC (Escherichia coli): > 64 µg/mL; MIC (Enterococcus faecalis): 64 µg/mL (≈ 128 µM); MIC [4]: > 64 µg/mL; MIC [5]: 64 µg/mL (≈ 128 µM); MIC (Streptococcus pyogenes): 64 µg/mL (≈ 128 µM); MIC (Streptococcus pyogenes; [9]): 64 µg/mL (≈ 128 µM)
